Results as given in ChEMBL document CHEMBL1275301, “Antihypertensive activity of newer 1,4-dihydro-5-pyrimidine carboxamides: synthesis and pharmacological evaluation” (2010).
Calls of active or inactive are those of the source. The rule behind the calls is not given here.

Columns and labels:
[1] = test system: Rattus norvegicus; test: Antihypertensive activity against DOCA-salt induced hypertension in albino rat assessed as reduction in systolic blood pressure at 10 mg/kg, po up to 360 mins by tail-cuff method; type: functional, organism-based; parameters: dose 10 mg/kg; conditions: Artery
How it was run: (§1)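 Rats given DOCA 20 mg/kg s.c. twice weekly in olive oil for 4 weeks, with 1% w/v NaCl as drinking water, reaching systolic 160–180 mm Hg. Rats were trained in restrainer and tail-cuff sessions. Compounds in 0.5% CMC were dosed at 10 mg/kg by oral feeding needle, with vehicle and nifedipine groups. BP was read before dosing and after, with the tail warmed at 37 °C for 2–5 min. Each compound was run three times in one week and readings averaged.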

[2] = test system: Rattus norvegicus; test: Antihypertensive activity against DOCA-salt induced hypertension in albino rat assessed as reduction in systolic blood pressure at 10 mg/kg, po after 900 mins by tail-cuff method; type: functional; conditions: Artery, 15 h; how it was run: as §1
[3] = test system: Rattus norvegicus; test: Antihypertensive activity against DOCA-salt induced hypertension in albino rat assessed as reduction in systolic blood pressure at 10 mg/kg, po after 720 mins by tail-cuff method; type: functional; conditions: Artery, 12 h; how it was run: as §1
[4] = test system: Rattus norvegicus; test: Antihypertensive activity against DOCA-salt induced hypertension in albino rat assessed as reduction in systolic blood pressure at 10 mg/kg, po after 600 mins by tail-cuff method; type: functional; conditions: Artery, 10 h; how it was run: as §1
[5] = test system: Rattus norvegicus; test: Antihypertensive activity against DOCA-salt induced hypertension in albino rat assessed as reduction in systolic blood pressure at 10 mg/kg, po after 360 mins by tail-cuff method; type: functional; conditions: Artery, 6 h; how it was run: as §1
[6] = test system: Rattus norvegicus; test: Antihypertensive activity against DOCA-salt induced hypertension in albino rat assessed as reduction in systolic blood pressure at 10 mg/kg, po after 300 mins by tail-cuff method; type: functional; conditions: Artery, 5 h; how it was run: as §1
[7] = test system: Rattus norvegicus; test: Antihypertensive activity against DOCA-salt induced hypertension in albino rat assessed as reduction in systolic blood pressure at 10 mg/kg, po after 240 mins by tail-cuff method; type: functional; conditions: Artery, 4 h; how it was run: as §1
[8] = test system: Rattus norvegicus; test: Antihypertensive activity against DOCA-salt induced hypertension in albino rat assessed as reduction in systolic blood pressure at 10 mg/kg, po after 180 mins by tail-cuff method; type: functional; conditions: Artery, 3 h; how it was run: as §1
[9] = test system: Rattus norvegicus; test: Antihypertensive activity against DOCA-salt induced hypertension in albino rat assessed as reduction in systolic blood pressure at 10 mg/kg, po after 120 mins by tail-cuff method; type: functional; conditions: Artery, 2 h; how it was run: as §1
[10] = test system: Rattus norvegicus; test: Antihypertensive activity against DOCA-salt induced hypertension in albino rat assessed as reduction in systolic blood pressure at 10 mg/kg, po after 60 mins by tail-cuff method; type: functional; conditions: Artery, 1 h; how it was run: as §1
[11] = test system: Rattus norvegicus; test: Antihypertensive activity against DOCA-salt induced hypertension in albino rat assessed as reduction in systolic blood pressure at 10 mg/kg, po after 30 mins by tail-cuff method; type: functional; conditions: Artery, 0.5 h; how it was run: as §1
[12] = test system: Rattus norvegicus; test: Antihypertensive activity against DOCA-salt induced hypertension in albino rat assessed as reduction in systolic blood pressure at 10 mg/kg, po after 15 mins by tail-cuff method; type: functional; conditions: Artery, 0.25 h; how it was run: as §1

| Structure (SMILES) | Activity [1] | inhibition in vivo at 10 mg/kg [2] [%] | inhibition in vivo at 10 mg/kg [3] [%] | inhibition in vivo at 10 mg/kg [4] [%] | inhibition in vivo at 10 mg/kg [5] [%] | inhibition in vivo at 10 mg/kg [6] [%] | inhibition in vivo at 10 mg/kg [7] [%] | inhibition in vivo at 10 mg/kg [8] [%] | inhibition in vivo at 10 mg/kg [9] [%] | inhibition in vivo at 10 mg/kg [10] [%] | inhibition in vivo at 10 mg/kg [11] [%] | inhibition in vivo at 10 mg/kg [12] [%] |
| --- | --- | --- | --- | --- | --- | --- | --- | --- | --- | --- | --- | --- |
| CC1=C(C(=O)Nc2ccc(Br)cc2)C(c2ccc(Cl)cc2Cl)N=C(SCc2ccc(Cl)cc2)N1 (stereo not given) | Active | 22.1 | 25.8 | 30.3 | 39.7 | 38.5 | 32.3 | 23.2 | 17.5 | 11.8 | 6.7 | 4.1 |
| CC1=C(C(=O)Nc2ccc(F)cc2)C(c2ccc([N+](=O)[O-])cc2)N=C(SCc2cccc(Cl)c2)N1 (stereo not given) | Active | 10.8 | 12.9 | 16.4 | 21.1 | 18.5 | 15.9 | 11.9 | 9.8 | 7.2 | 4.1 | 2.1 |
| CC1=C(C(=O)Nc2ccc([N+](=O)[O-])cc2)C(c2cccc([N+](=O)[O-])c2)N=C(SCc2ccccc2)N1 (stereo not given) | Active | 14.9 | 17.5 | 27.2 | 32.5 | 25.6 | 21 | 16.5 | 10.3 | 7.7 | 4.1 | 2.6 |
| CC1=C(C(=O)Nc2ccc([N+](=O)[O-])cc2)C(c2cccc([N+](=O)[O-])c2)N=C(SCc2ccc(F)cc2)N1 (stereo not given) | Active | 15.4 | 20.1 | 30.3 | 36.1 | 27.2 | 22.6 | 17.5 | 13.4 | 7.2 | 4.1 | 2.6 |
| CC1=C(C(=O)Nc2ccc(F)cc2)C(c2ccc([N+](=O)[O-])cc2)N=C(SCc2ccc(F)cc2)N1 (stereo not given) | Active | 13.8 | 19.6 | 25.6 | 33 | 30.3 | 25.6 | 20.1 | 17 | 10.8 | 5.7 | 3.1 |
| CC1=C(C(=O)Nc2ccc([N+](=O)[O-])cc2)C(c2cccc([N+](=O)[O-])c2)N=C(SCc2cccc(Cl)c2)N1 (stereo not given) | Active | 10.8 | 12.9 | 19 | 21.6 | 21 | 17.9 | 14.9 | 12.4 | 8.2 | 4.1 | 2.6 |
| COc1ccc(C2N=C(SCc3ccc(F)cc3)NC(C)=C2C(=O)Nc2ccc(F)cc2)cc1OC (stereo not given) | Active | 15.4 | 17 | 21 | 37.1 | 37.9 | 28.7 | 22.2 | 15.5 | 11.8 | 6.7 | 3.6 |
| CC1=C(C(=O)Nc2ccc(F)cc2)C(c2ccc([N+](=O)[O-])cc2)N=C(SCc2ccccc2)N1 (stereo not given) | Active | 21 | 27.3 | 32.3 | 38.7 | 38.5 | 32.3 | 23.7 | 18 | 12.3 | 7.2 | 3.1 |
| CC1=C(C(=O)Nc2ccc(Br)cc2)C(c2ccc(Cl)cc2Cl)N=C(SCc2cccc(Cl)c2)N1 (stereo not given) | Active | 7.2 | 11.3 | 15.4 | 20.6 | 18.5 | 15.9 | 11.9 | 8.8 | 6.2 | 3.1 | 1.5 |
| CC1=C(C(=O)Nc2ccc([N+](=O)[O-])cc2)C(c2ccc(Br)cc2)N=C(SCc2ccc(F)cc2)N1 (stereo not given) | Active | 22.6 | 27.3 | 32.3 | 38.7 | 34.4 | 27.2 | 17.5 | 12.9 | 9.7 | 5.2 | 2.6 |
| COC(=O)C1=C(C)NC(C)=C(C(=O)OC)C1c1ccccc1[N+](=O)[O-] [NIFEDIPINE] | Active | 16.9 | 18.6 | 24.1 | 38.1 | 32.3 | 25.6 | 17.5 | 11.3 | 7.7 | 3.1 | 1.5 |
| COc1ccc(C2N=C(SCc3ccc(Cl)cc3)NC(C)=C2C(=O)Nc2ccc(Br)cc2)cc1 (stereo not given) | Active | 20 | 23.7 | 30.3 | 39.2 | 37.9 | 29.2 | 22.7 | 16.5 | 12.3 | 7.2 | 3.1 |
| COc1ccc(C2N=C(SCc3ccc(F)cc3)NC(C)=C2C(=O)Nc2ccc(Br)cc2)cc1 (stereo not given) | Active | 15.4 | 19.1 | 24.1 | 33.5 | 26.2 | 22.1 | 17 | 12.9 | 8.7 | 6.2 | 3.6 |
| CC1=C(C(=O)Nc2ccc(F)cc2)C(c2ccc([N+](=O)[O-])cc2)N=C(SCc2ccc(Cl)cc2)N1 (stereo not given) | Active | 16.9 | 22.2 | 28.2 | 39.7 | 37.9 | 33.3 | 23.2 | 16 | 11.8 | 6.7 | 3.6 |
| CC1=C(C(=O)Nc2ccc(Br)cc2)C(c2ccc(Cl)cc2Cl)N=C(SCc2ccc(F)cc2)N1 (stereo not given) | Active | 23.1 | 27.3 | 33.3 | 40.7 | 38.5 | 36.4 | 28.4 | 22.7 | 16.9 | 7.7 | 3.6 |
